Experimental data taken from ChEMBL document CHEMBL1123718, “Analogues and derivatives of tenoxicam. 1. Synthesis and antiinflammatory activity of analogues with different residues on the ring nitrogen and the amide nitrogen” (1987).

How the values were obtained:
Rattus norvegicus [1] = test: Anti-inflammatory activity was assessed by estimating kaolin-induced edema in rat hind paw, by administering orally; assay type: functional; conditions: po
Summary of the method: (§1)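 Female Füllinsdorf albino rats (about 70 g) got 0.1 mL of 10% kaolin suspension s.c. into the right hind paw. Drug in 0.5% tragacanth was given po 0.5 h before and 3.5 h after kaolin. Paw diameter was measured, and edema inhibition was expressed as % of controls. A phenylbutazone 30 mg/kg po validation group ran in each set. ED30 came from group means graphically, or from logit analysis with 95% CI.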

Rattus norvegicus [2] = test: Anti-inflammatory activity was assessed by estimating threshold pain response after oral administration to rats; assay type: functional
Summary of the method: (§2)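 Kaolin paw model in female Füllinsdorf rats (about 70 g): 0.1 mL of 10% kaolin s.c. into the right hind paw, with oral drug in 0.5% tragacanth at 0.5 h before and 3.5 h after. Pressure pain threshold was measured after kaolin, and its increase was expressed as % of controls. ED100 was read graphically from group means, or by logit analysis with 95% CI.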

Rattus norvegicus [3] = test: Ulcerogenic potential was assessed in a rat model by the enhancement of stress-induced gastric mucosal lesions after oral administration; assay type: functional; conditions: Gastric mucosa
Summary of the method: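 Female Füllinsdorf albino rats (about 160 g) were starved 24 h and given drug po in 0.5% tragacanth. They then had 2 h cold-water stress (22.5 °C) and were sacrificed. Rats with macroscopic gastric mucosal erosions were counted. ED50 was defined as the dose giving lesions in 50% of animals and calculated by probit analysis with 95% CI.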

Rattus norvegicus [4] = test: Anti-inflammatory activity was assessed by estimating threshold pain response after oral administration to rats; NE denotes not effective up to 100 mg/kg; assay type: functional, organism-based; set-up: dose 100 mg/kg; summary of the method: as §2
Rattus norvegicus [5] = test: Anti-inflammatory activity was assessed by estimating kaolin-induced edema in rat hind paw, by administering orally;NE denotes not effective up to 100 mg/kg; assay type: functional, organism-based; set-up: dose 100 mg/kg; summary of the method: as §1
Rattus norvegicus [6] = test: Anti-inflammatory activity was assessed by estimating kaolin-induced edema in rat hind paw, by administering orally; NE not effective up to 100 mg/kg; assay type: functional, organism-based; set-up: dose 100 mg/kg; summary of the method: as §1
Rattus norvegicus [7] = test: Anti-inflammatory activity was assessed by estimating threshold pain response after oral administration to rats; NE not effective up to 100 mg/kg; assay type: functional, organism-based; set-up: dose 100 mg/kg; summary of the method: as §2
Rattus norvegicus [8] = test: Anti-inflammatory activity was assessed by estimating kaolin-induced edema in rat hind paw, by administering orally;NE not effective up to 100 mg/kg; assay type: functional, organism-based; set-up: dose 100 mg/kg; summary of the method: as §1
Rattus norvegicus [9] = test: Anti-inflammatory activity was assessed by estimating kaolin-induced edema in rat ind paw, by administering orally; assay type: functional; conditions: po; summary of the method: as §1
Rattus norvegicus [10] = test: Anti-inflammatory activity was assessed by estimating threshold pain response after oral administration to rats;NE not effective up to 100 mg/kg; assay type: functional, organism-based; set-up: dose 100 mg/kg; summary of the method: as §2

Row | SMILES | ED30 (Rattus norvegicus [1]) [mg/kg] | ED100 (Rattus norvegicus [2]) [mg/kg] | ED50 (Rattus norvegicus [3]) [mg/kg] | other results
1 | CN1C(C(=O)Nc2ccccn2)=C(O)c2ccccc2S1(=O)=O [PIROXICAM] | 1.9 | 4 | 0.5 | 
2 | CN1C(C(=O)Nc2ccncc2)=C(O)c2sccc2S1(=O)=O |  |  |  | ED100 (Rattus norvegicus [4]): No effect; ED30 (Rattus norvegicus [5]): No effect
3 | Cc1cc(NC(=O)C2=C(O)c3sccc3S(=O)(=O)N2C)nc(C)n1 |  |  |  | ED30 (Rattus norvegicus [6]): No effect; ED100 (Rattus norvegicus [7]): No effect
4 | CN1C(C(=O)Nc2ccc(O)cc2)=C(O)c2sccc2S1(=O)=O |  |  |  | ED100 (Rattus norvegicus [4]): No effect; ED30 (Rattus norvegicus [5]): No effect
5 | O=C(Nc1ccccn1)C1=C(O)c2sccc2S(=O)(=O)N1 | > 100 | >100 |  | 
6 | CN1C(C(=O)Nc2ncccn2)=C(O)c2sccc2S1(=O)=O |  |  |  | ED30 (Rattus norvegicus [8]): No effect; ED100 (Rattus norvegicus [7]): No effect
7 | Cc1cccc(NC(=O)C2=C(O)c3sccc3S(=O)(=O)N2C)c1 | 43.4 | 3.9 | 7 | 
8 | CN1C(C(=O)Nc2nccs2)=C(O)c2sccc2S1(=O)=O | 20 | 14 | 2.2 | 
9 | CN1C(C(=O)Nc2cccnc2)=C(O)c2sccc2S1(=O)=O |  | >100 | 6.3 | ED30 (Rattus norvegicus [9]): 63.7 mg/kg
10 | Cc1noc(NC(=O)C2=C(O)c3sccc3S(=O)(=O)N2C)c1C |  |  |  | ED30 (Rattus norvegicus [8]): No effect; ED100 (Rattus norvegicus [10]): No effect
11 | CCN1C(C(=O)Nc2ccccn2)=C(O)c2sccc2S1(=O)=O |  | 24 |  | ED30 (Rattus norvegicus [8]): No effect
12 | Cc1cc(NC(=O)C2=C(O)c3sccc3S(=O)(=O)N2C)no1 | 20 | 24 |  | 
13 | Cc1cccc(NC(=O)C2=C(O)c3sccc3S(=O)(=O)N2C)n1 | 30 | 27.4 | 0.5 | 
14 | CN1C(C(=O)Nc2cnccn2)=C(O)c2sccc2S1(=O)=O | 70 | 56 | 1.8 | 
15 | CN1C(C(=O)Nc2cccc(Cl)c2)=C(O)c2sccc2S1(=O)=O | > 100 | >100 |  | 
16 | CN1C(C(=O)Nc2ccccc2)=C(O)c2sccc2S1(=O)=O | > 100 | 75 |  | 
17 | CN1C(C(=O)Nc2ccccn2)=C(O)c2sccc2S1(=O)=O [TENOXICAM] | 2.6 | 5.3 | 0.7 | 
